Data: ChEMBL document CHEMBL4513216, “Probing the Open Global Health Chemical Diversity Library for Multistage-Active Starting Points for Next-Generation Antimalarials” (ACS Infect Dis, 2020)

Experiment: Toxicity liver stage against HepG2, at 10uM
Format: cell-based
Set-up: test concentration 10 uM, cell line HepG2-A16-CD81EGFP
Settings: human, HepG2-A16-CD81EGFP cells; read-out: INHIBITION
Summary of the method: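 Uninfected HepG2-A16-CD81EGFP cells, 3 × 10^3 per well, 1536-well, plated on prespotted compound at 10 μM final, parasite-free screening media added to match infected plates; puromycin 10 μM positive, DMSO 0.5% negative; run in parallel with 48 h PbLuc assay at 37 °C, 5% CO2; viability by CellTiter-Glo luminescence, normalized to controls.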

SMILES	cytotoxicity at 10 µM
O=C(c1cccc(CNCC2CNc3ccnn3C2)c1)N1CCCC1 (stereo not given)	6.26%
CCc1nc(C)c(CN2CCCC(c3nn(C)c(=O)n3CC)C2)[nH]1 (stereo not given)	-7.77%
O=C(COC[C@@]12CCC[C@@H]1CN(C1CCCC1)C2)N1CCCC1	-112%
CC(C)OCCCNC(=O)C1CC(=O)N(c2n[nH]c3cccc(F)c23)C1 (stereo not given)	-4.73%
CCN(Cc1nc(-c2ccco2)no1)Cc1cccc2c1OCO2	8.33%
Cc1noc([C@]23COC[C@H]2CN(S(=O)(=O)N(C)C)C3)n1	10.9%
O=C(O)c1cc(-c2ccoc2)cc(S(=O)(=O)NCc2ccccn2)c1	-47.6%
CN(C)Cc1cnc2n1CCN(C(=O)NC1CCCC1)CC2	-3.77%
O=C(CN1CCCC(Cn2cncn2)C1)NCCC1=CCCCC1 (stereo not given)	-3.33%
Cc1cc(C(=O)N(Cc2c(C)nn(C)c2C)C(C)C)nc(C)n1	-9.85%
CCc1noc(CN2CCN(CCO)CC2)n1	-6.13%
Cc1cnn(CCNCC(O)COc2ccc(Cl)cc2Cl)c1 (stereo not given)	-1.76%
O=C(O)c1ccn(-c2ccccc2NS(=O)(=O)c2cccc(Cl)c2F)n1	-3.36%
Cc1nn(C)c(N2CCOCC2)c1CNCc1ccnc(N(C)C)c1	1.97%
CC(=O)Nc1nc(C(=O)N2CCCC(n3ccnc3C)C2)cs1 (stereo not given)	-9.78%
O[C@H]1CC[C@@H](Cc2cc(-c3ccccn3)on2)O[C@@H]1CNCC1CC1	-4.05%
CC(C)Cc1nc(CN(C)CCOc2ccccc2F)no1	-0.731%
COc1cccc(OC2CN(C(=O)c3ccoc3C)C2)c1	9.21%
CCCc1nnc(N[C@H](C)c2ccc(OC)cc2)o1	-19.9%
CC(C)c1nc(CN2CCN(C(=O)CN3CCOCC3)CC2)no1	-7.8%
O=C(NC1CCC1)[C@H]1C[C@H]2CN(S(=O)(=O)c3ccccc3)C[C@@H]1O2	-9.02%
Cc1cc(CN2CCN(C(=O)Cc3ccccc3F)CC2)on1	-4.02%

SMILES	cytotoxicity at 10 µM
CCCN1CCC(c2nc3ccc(-c4cccc(OC)c4)cn3n2)CC1	-113%
CC(=O)N1CCN(Cc2cccc3c2sc2ccccc23)CC(O)C1 (stereo not given)	-12.9%
CCCNC(=O)CCC(=O)Nc1cc2sc(C)nc2cc1OC	4.55%
Cc1ccsc1CN1CCCC(CNC(=O)c2ccc(N)nc2)C1 (stereo not given)	-2.25%
COc1ccc(-c2cc(C[C@@H]3C[C@H](N(C)C)C3(C)C)no2)cc1	-1.3%
Cc1ccc(-c2cn[nH]c2C2CCCN(c3nccc(N)n3)C2)cc1 (stereo not given)	15.6%
COc1cccc(Cn2c(C3CCNCC3)cc3cccnc32)c1	0.115%
CS(=O)(=O)NCCC1CCCCN1C(=O)NCCc1ccccn1 (stereo not given)	-4.24%
CC(=O)N(CCc1ccccc1)CC(=O)Nc1ccccc1C#N	6.59%
Cc1cnn(CCNCc2ccccc2Oc2cccnc2)c1	6.33%
c1cc(-c2cn[nH]c2)ncc1CN1CCCCC1	-1.35%
CC(=O)N1CCC(CCNC(C)c2cc(C)cc(C)c2)CC1 (stereo not given)	-9.8%
CCc1cc(NCCc2ccc(O)cc2)n2nccc2n1	-16.3%
CN(CCc1ccccn1)C(=O)C(c1cccnc1)N1CCOCC1 (stereo not given)	2.03%
CCC(Nc1nnnn1-c1ccccc1)C(=O)NCc1cccs1 (stereo not given)	-1.12%
COC(=O)c1ccc(S(=O)(=O)N2CCCn3ncnc32)s1	19.8%
Cc1cc(C(=O)N2CCC(C)CC2)ccc1NS(C)(=O)=O	3.09%
CCN(CC)c1ccc(NS(=O)(=O)c2cnn(C)c2)cn1	-7.12%
CN1CCC(NC(=O)C2CN(c3cncnc3)CCO2)CC1 (stereo not given)	-32.5%
COc1cc(CNCCn2cc(C)cn2)cc2c1OCCO2	-9.07%
O=C1CC(c2ccncc2)C2(CCN(Cc3cccnc3)CC2)N1 (stereo not given)	6.26%
CN(C)[C@@H]1CCN(C(=O)C2CCOCC2)[C@H]1Cc1ccncc1	1.72%

SMILES	cytotoxicity at 10 µM
Clc1ccccc1Cc1noc(CN2CCCC(CN3CCCC3)C2)n1 (stereo not given)	-3.15%
COCCn1ccnc1CN1CCc2[nH]cnc2C1c1cccc(O)c1 (stereo not given)	-2%
O=C1CCC(CCC(=O)N2CCCC2c2nccs2)=NN1 (stereo not given)	4.06%
O=C1CN(C(=O)C2CN(c3ccccc3)CCO2)CCN1 (stereo not given)	1.91%
O=C(N[C@@H]1CN(Cc2cccs2)[C@@H]2COC[C@@H]21)C1CCC1	9.34%
O=c1cccnn1CC1CN(CC2CCCC2)Cc2nccn2C1 (stereo not given)	5.03%
CCNc1nc(C)c(C(=O)N(C)Cc2nc(-c3ccncc3)no2)s1	1.41%
CCn1nnnc1-c1cccc(NC(=O)COC2CCCC2)c1	-0.47%
COC(=O)C1CCN(C(=O)Cn2ccc(-c3ccccc3)n2)CC1	-1.22%
Cc1nsc(N2CCN(CC(=O)N(C3CC3)C(C)C3CC3)CC2)n1 (stereo not given)	-12.4%
Cn1ccnc1-c1noc(NCc2ccccc2)n1	-3.49%
O=C(C1CCOC1)N1C[C@H]2CN(c3ccccc3)C(=O)[C@H]2C1 (stereo not given in full)	-123%
Cc1ccc(C)c(NC(=O)c2cc(S(=O)(=O)N3CCSCC3)c[nH]2)c1	-0.185%
Cn1cc(CN2CCCC3(COCCN(c4cccnc4)C3)C2)cn1 (stereo not given)	-75.6%
COCCn1ccc2c(NC(=O)c3n[nH]c4c3CCCC4)cccc21	10.3%
CSCC[C@@H](CO)Nc1nc(-c2ccccn2)nc2c1c(C)nn2C	2.7%
O=C(NCCN1CCCCC1)c1nc2ccccc2c(=O)[nH]1	10.5%
Cc1ccc(N2CCC(C3CCN(CC(C)C)CC3)C2)nn1 (stereo not given)	-6.81%
O=C(NCCc1ccncc1)c1ccc(S(=O)(=O)NC2CCC2)cc1	-7.54%
NC(=O)Cn1c(CO)cnc1SCC(=O)NCc1ccccc1	0.252%
CC1(C)[C@@H]2CC=C(CN3CCCn4nc(C(=O)O)cc4C3)[C@H]1C2	-40.8%
CC(C)CNC(=O)CN1C=Nc2ccccc2S1(=O)=O	-2.09%

SMILES	cytotoxicity at 10 µM
CC(=O)c1ccc(CN2CCCC23CCN(c2ccccn2)CC3)cc1	1.5%
O[C@@]1(c2ccccn2)CC[C@H]2CN(Cc3cccc(Cl)c3Cl)C[C@H]21	0.256%
COc1ccccc1Oc1ncccc1CNC(=O)C1COC(=O)N1 (stereo not given)	-6.01%
O=C(NCc1cc[nH]n1)NCC(O)c1ccccc1F (stereo not given)	-17.1%
CCN1C(=O)CCC12CCC(NC(=O)NCc1cccnc1)CC2 (stereo not given)	-104%
Cc1ccc(CN2CCc3[nH]nc(C(=O)N4CCNC(=O)C4)c3C2)s1	12%
O=C(c1ccccn1)N1C[C@H]2CCC[C@@]2(COCC2CCOCC2)C1	-76.3%
Cc1cc(CN2CCN(CCOc3cccc(C#N)c3)CC2)no1	-11.6%
CN1CC2(CCCN(C(=O)c3cnc4ccc(F)cc4c3O)C2)OC1=O (stereo not given)	6.25%
Cc1csc(NC(=O)[C@@H]2C[C@H]3[C@H](CCN3S(C)(=O)=O)O2)n1	1.64%
Cn1nccc1-c1ccc2nc(C3CCN(CC4CC4)CC3)nn2c1	5.85%
COCC(O)CNC(=O)c1cc(COc2ccc3c(c2)CCCC3)on1 (stereo not given)	-147%
CN(Cc1ccncc1)C(=O)NCc1nnc2n1CCCCC2	-26%
Cc1nc(C)n(CC2CCCN2CCCOc2ccc(C#N)cc2)n1 (stereo not given)	-8.33%
O=C(NCC1(O)CCC1)c1c(O)cc(F)cc1F	6.22%
Cc1nc(CN(C)C2CCN(CCCOc3ccccc3C)C2)no1 (stereo not given)	2.24%
CCc1cc(N[C@H](C(N)=O)C(C)C)n2nc(C)c(C)c2n1	5.88%
c1cncc(CC2CN(c3cccnc3)CCO2)c1 (stereo not given)	-0.41%
CC(Cn1ccnc1)NC(=O)N(C)Cc1ccc2c(c1)OCO2 (stereo not given)	-16.1%
Cc1ccc(-c2nn(-c3cccc(F)c3)cc2CN(C)CCO)o1	11.6%
COc1cccc(NC(=O)NC(C)(C)c2noc(C)n2)c1	7.35%
Cc1nc(C)n(CC2CCCN2Cc2ncc(C(C)(C)C)o2)n1 (stereo not given)	-5.53%

SMILES	cytotoxicity at 10 µM
CC(C)C(=O)N1CCN(CCOc2cccc(C#N)c2)CC1	10.8%
CCCC(Cn1cnc(-c2ccccc2)c1-c1cncn1CC)N(C)C (stereo not given)	7.59%
CC1(C)CN(CC(F)(F)F)CCN1CC(=O)NC1CCCC1	10.4%
O=C(c1ccc(F)c(F)c1)N1CCC(Cn2cc(CO)nn2)CC1	5.95%
Cc1nc(C)c(CC(=O)N2C[C@@H]3CC[C@H]2CN(c2cnccn2)C3)s1	10.1%
CSc1nccc(NCc2cc3n(n2)CCCN(S(C)(=O)=O)C3)n1	3.25%
c1cncc(-c2ccc3c(c2)CCC32CCN(Cc3ccco3)CC2)c1	17.1%
Cc1cccnc1NC(=O)C1CCCN1Cc1ccccc1 (stereo not given)	10.2%
CC(C(=O)O)N1CC2(CCC1=O)CCN(CCSc1ccccc1)CC2 (stereo not given)	2.57%
CCC1(CO)CCCN(C(=O)c2cc(COc3ccccc3F)[nH]n2)C1 (stereo not given)	20.8%
CCCN1CCCC1c1nc(Cc2ccc(F)cc2)no1 (stereo not given)	-2.74%
Cc1nc(NC(=O)NCc2nc3cccc(C)c3n2C)oc1C	-6.71%
Cc1cc(C)n(CCN2CCOC(CNc3cccnn3)C2)n1 (stereo not given)	-3.2%
CC(=O)NCc1ccc(-n2ccnc2C)nc1	-6.49%
OCCOCc1ncn2c1CN(Cc1cccs1)CCC2	-82.9%
Cc1nc(CN(C)C2CCN(CCc3ccc4c(c3)CCO4)C2)no1 (stereo not given)	-12%
Cc1cc2nc(C3CCCCC3)c(-c3ccnc(NCCO)n3)cn2n1	-0.0295%
Cc1nc([C@@H]2C[C@H]3CN(Cc4scnc4C)C[C@H]3O2)no1	-127%
Cc1occc1C(=O)NCC(=O)NCCOc1cccc(Cl)c1	0.0264%
Cc1cc(C(=O)N2CCc3ncc(CN4CCCCC4)n3CC2)no1	-100%
CN(Cc1cn2c(n1)CN(c1ncc(F)cn1)CC2)Cc1ccco1	3.96%
COC(CNC(=O)c1ccc(NC(C)=O)cc1)c1cccc(Cl)c1 (stereo not given)	7.72%
